Activity calls are given as the source filed them. The calls are words filed in the database; no cut-off is given here.
Tests used:
[1] = biological target: T1, Glycogen synthase kinase-3 beta (Homo sapiens, UniProt P49841); test: Inhibition of human recombinant GSK3beta at 10 uM after 30 mins by luminescence assay in presence of ATP
Procedure, shortened: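 Human recombinant GSK-3β (20 ng) with prephosphorylated polypeptide substrate 25 μM and ATP 1 μM in 50 mM HEPES pH 7.5, 1 mM EDTA, 1 mM EGTA, 15 mM Mg acetate. Final DMSO ≤1%. Incubated 30 min at 30 °C, stopped with Kinase-Glo reagent, and luminescence read after 10 min. Inhibition is relative to the no-inhibitor maximum. IC50 is the concentration giving 50% activity loss.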
Target sequence in this assay (P49841 whole entry, looked up): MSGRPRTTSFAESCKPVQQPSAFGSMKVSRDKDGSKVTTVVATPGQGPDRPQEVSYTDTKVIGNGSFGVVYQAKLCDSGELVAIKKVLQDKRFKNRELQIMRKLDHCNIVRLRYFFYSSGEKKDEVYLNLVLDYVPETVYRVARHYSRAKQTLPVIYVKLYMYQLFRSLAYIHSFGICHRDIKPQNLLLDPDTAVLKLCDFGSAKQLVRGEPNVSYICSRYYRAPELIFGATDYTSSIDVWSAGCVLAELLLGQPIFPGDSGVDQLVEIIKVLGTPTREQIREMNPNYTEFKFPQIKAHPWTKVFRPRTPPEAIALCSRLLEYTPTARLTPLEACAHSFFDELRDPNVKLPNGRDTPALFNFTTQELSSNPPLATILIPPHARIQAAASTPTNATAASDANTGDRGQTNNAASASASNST

[2] = biological target: T1, Glycogen synthase kinase-3 beta; test: Inhibition of human recombinant GSK3beta after 30 mins by luminescence assay in presence of ATP
Target sequence in this assay (P49841 whole entry): as the sequence (P49841 whole entry, looked up) above

[3] = Effective permeability across porcine polar brain lipid after 4 hrs by PAMPA; details: pig; for Papp at 4 h: PAMPA; for Peff: pampa, 4 h
Cortical neurone = test: Neuroprotective activity in rat cortical neurons assessed as decrease in LPS-induced nitrite production at 28 to 52 ug/ml after 24 hrs administered 1 hr before LPS challenge by Griess method; format: functional
Procedure, shortened: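 Cortical neurons from E18 rats were grown in Neurobasal/B-27 at 37 °C, 5% CO2 for 1 week. They were pretreated 1 h with compound, then exposed to supernatant from LPS-stimulated microglia. After 24 h, nitrite in the medium was measured by Griess reaction (equal volume reagent, 15 min room temperature, absorbance 492/540 nm).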

NSC = test: Neurogenic activity in rat hippocampal NSC assessed as increase in beta-tubulin after 24 hrs by DAPI staining-based immunocytometric analysis; format: functional, cell-based; details: Hippocampus
Procedure, shortened: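 Neurospheres from adult rat hippocampus were expanded in DMEM/F12 with EGF and FGF (10 ng/mL each) and B27, and treated with compound. Spheres were plated on poly-L-lysine without growth factors. Cells were fixed in 4% paraformaldehyde, permeabilized with 0.1% Triton X-100, stained with anti-β-tubulin (Tuj1) and an Alexa secondary, counterstained with DAPI, and imaged by confocal microscopy.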

Microglia = test: Neuroprotective activity in rat microglia cells assessed as decrease in LPS-induced nitrite production at 28 to 52 ug/ml after 24 hrs administered 1 hr before LPS challenge by Griess method; format: functional, cell-based
Procedure, shortened: (§1)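 Astrocytes and microglia were from neonatal (P2) rat cortex, separated by shaking; microglia received 10 ng/mL GM-CSF. Purity >98% (OX42/GFAP). Cells were pretreated 1 h with compound, then given LPS for 24 h. Supernatant was mixed 1:1 with Griess reagent, left 15 min at room temperature, and absorbance read at 492/540 nm.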

Astrocyte = test: Neuroprotective activity in rat astrocytes assessed as decrease in LPS-induced nitrite production at 28 to 52 ug/ml after 24 hrs administered 1 hr before LPS challenge by Griess method; format: functional, cell-based; procedure, shortened: as §1
[4] = biological target: T1, Glycogen synthase kinase-3 beta; test: Non-competitive inhibition of human recombinant GSK3beta at 10 uM after 30 mins by Michaelis-Menten equation in presence of 1 to 50 uM ATP; details: 0.4 to 2 uM, in the assay text read “at 0.4 to 2 uM” for “at 10 uM”
Procedure, shortened: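 Double-reciprocal kinetics on GSK-3β using the ADP-Glo kinase assay. ATP was varied from 1 to 50 μM and inhibitor from 0.4 to 2 μM, with GS-2 fixed at 12.5 μM. Each point is the mean of two experiments, each run in duplicate.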
Target sequence in this assay (P49841 whole entry, looked up): as above

[5] = biological target: T1, Glycogen synthase kinase-3 beta; test: Competitive inhibition of human recombinant GSK3beta at 0.5 to 2.5 uM after 30 mins by Michaelis-Menten equation in presence of 1 uM ATP
Target sequence in this assay (P49841 whole entry, looked up): as above

Compound	inhibition [1]	IC50 [2] [µM]	further results
OCCNC(=S)N/C(=N/c1cccc2ccccc12)c1ccccc1	inactive		
Br.OCC/N=c1\nc(-c2cccc3ccccc23)n(-c2ccccc2)s1	> 60%	0.3	Papp at 4 h [3]: 10.2 ×10⁻⁶ cm/s
CCCCC/C(=N\c1ccccc1)NC(=S)NCc1cccnc1	inactive		
CCOC(=O)C/N=c1\nc(-c2ccccc2)n(-c2ccccc2)s1 [listing 1 of 2 here]		1.8	
Br.FC(F)(F)c1ccc(-c2n/c(=N\Cc3cccnc3)sn2-c2ccccc2)cc1	> 60%	1.6	Peff [3]: ND(Insoluble)
Cl.OCC/N=c1\nc(-c2ccccc2)n(-c2ccccc2)s1		0.6	Papp at 4 h [3]: 13.6 ×10⁻⁶ cm/s
C/C(=N\c1ccccc1)NC(=S)NCc1cccnc1	inactive		
S=C(NCc1cccnc1)N/C(=N/c1ccccc1)c1cccc2ccccc12	inactive		
c1ccc(Cn2s/c(=N/Cc3cccnc3)nc2-c2ccccc2)cc1	> 60%	1.1	
Br.COc1ccc(-n2s/c(=N/CCO)nc2-c2ccccc2)cc1	> 60%	4.6	Papp at 4 h [3]: 13.4 ×10⁻⁶ cm/s; Activity (Cortical neurone): Active; Activity (NSC): Active; Activity (Microglia): Active; Activity (Astrocyte): Active
Br.COc1ccc(-c2n/c(=N\Cc3cccnc3)sn2-c2ccccc2)cc1	> 60%	1.2	Papp at 4 h [3]: 4.8 ×10⁻⁶ cm/s
CCOC(=O)CNC(=S)N/C(=N/c1ccc([N+](=O)[O-])cc1)c1ccccc1	inactive		
S=C(N/C(=N/c1ccccc1)c1ccccc1)NC1CCCCC1	inactive		
CCOC(=O)CNC(=S)N/C(=N/c1ccc(OC)cc1)c1ccccc1	inactive		
Br.COc1ccc(-c2n/c(=N\CCO)sn2-c2ccccc2)cc1	> 60%	1.2	Papp at 4 h [3]: 13.7 ×10⁻⁶ cm/s
Br.OCC/N=c1\nc(-c2ccccc2)n(-c2ccccc2)s1		2	Papp at 4 h [3]: 15.8 ×10⁻⁶ cm/s
CCCCC/N=c1\nc(-c2ccc(OC)cc2)n(-c2ccccc2)s1 [listing 1 of 2 here]		0.3	
O=[N+]([O-])c1ccc(/N=C(/NC(=S)NCc2cccnc2)c2ccccc2)cc1	inactive		
c1ccc(/N=C(/N=c2/nc3ccccn3s2)c2ccccc2)cc1	14%		
CCCCC/N=c1\nc(-c2ccccc2)n(-c2ccccc2)s1	> 60%	1.4	
Br.c1ccc(/N=c2/nc(-c3ccccc3)n(-c3ccccc3)s2)cc1	> 60%		Peff [3]: ND(Insoluble)
Br.COc1ccc(-n2s/c(=N/Cc3cccnc3)nc2-c2ccccc2)cc1	> 60%	4.1	Papp at 4 h [3]: 6.3 ×10⁻⁶ cm/s

Compound	inhibition [1]	IC50 [2] [µM]	further results
Br.CCOC(=O)C/N=c1\nc(-c2ccccc2)n(-c2ccc(OC)cc2)s1	> 60%	2	Papp at 4 h [3]: 4.4 ×10⁻⁶ cm/s
S=C(N/C(=N/c1ccccc1)c1ccccc1)Nc1ccccc1	inactive		
S=C(NCCN1CCOCC1)N/C(=N/c1ccccc1)c1ccccc1	inactive		
CCCCCNC(=S)N/C(=N/c1ccccc1)c1ccccc1	inactive		
COc1ccc(/C(=N\c2ccccc2)NC(=S)Nc2ccccc2)cc1	inactive		
OCC/N=c1\nc(-c2ccccc2)n(-c2ccccc2)s1	> 60%		Activity (Cortical neurone): Active; inhibition [4]: Active; Activity (NSC): Active; Activity (Microglia): Active; inhibition [5]: Active; Activity (Astrocyte): Active
COc1ccc(/N=C(/NC(=S)NCc2cccnc2)c2ccccc2)cc1	inactive		
Br.Cc1n/c(=N\Cc2cccnc2)sn1-c1ccccc1	> 60%	0.6	Papp at 4 h [3]: 5.3 ×10⁻⁶ cm/s
c1ccc(-n2s/c(=N/Cc3cccnc3)nc2-c2cccc3ccccc23)cc1 [listing 1 of 3 here]		0.9	
OCCNC(=S)N/C(=N/c1ccccc1)c1ccccc1	inactive		
Br.c1ccc(-c2n/c(=N\C3CCCCC3)sn2-c2ccccc2)cc1	> 60%	2.1	Peff [3]: ND(Insoluble)
CNCCCN1c2ccccc2CCc2ccccc21 [DESIPRAMINE]			Papp at 4 h [3]: 14.9 ×10⁻⁶ cm/s
Br.c1ccc(-c2n/c(=N\CCN3CCOCC3)sn2-c2ccccc2)cc1	> 60%	0.9	Papp at 4 h [3]: 7.2 ×10⁻⁶ cm/s; inhibition [4]: Active; inhibition [5]: Active
c1ccc(/N=c2\nc(-c3ccccc3)n(-c3ccccc3)s2)cc1	> 60%		Peff [3]: ND(Insoluble)
CCCCCNC(=S)N/C(=N/c1ccccc1)c1ccc(OC)cc1	inactive		
S=C(NCc1cccnc1)N/C(=N/c1cccc2ccccc12)c1ccccc1	inactive		
Cn1c(=O)c2c(ncn2C)n(C)c1=O [CAFFEINE]			Papp at 4 h [3]: 1.6 ×10⁻⁶ cm/s
OCC/N=c1\nc(-c2ccccc2)n(-c2cccc3ccccc23)s1	> 60%	0.3	
S=C(N/C(=N/c1ccccc1)c1ccccc1)Nc1ccccn1	inactive		
S=C(NCc1cccnc1)N/C(=N/c1ccccc1)c1ccccc1	inactive		
CCOC(=O)C/N=c1\nc(-c2ccccc2)n(-c2ccc([N+](=O)[O-])cc2)s1	> 60%	1	
COc1ccc(/C(=N\c2ccccc2)NC(=S)NCc2cccnc2)cc1	inactive		

Compound	inhibition [1]	IC50 [2] [µM]	further results
Br.COc1ccc(-c2n/c(=N\c3ccccc3)sn2-c2ccccc2)cc1	> 60%	1.1	Peff [3]: ND(Insoluble)
Br.CCOC(=O)C/N=c1\nc(-c2ccccc2)n(-c2ccccc2)s1		7	Papp at 4 h [3]: 6.2 ×10⁻⁶ cm/s
OCCNC(=S)N/C(=N/c1ccccc1)c1cccc2ccccc12	inactive		
S=C(NCc1cccnc1)N/C(=N/Cc1ccccc1)c1ccccc1	inactive		
O=[N+]([O-])c1ccc(-n2s/c(=N/Cc3cccnc3)nc2-c2ccccc2)cc1	> 60%	1	
COc1ccc(/C(=N\c2ccccc2)NC(=S)NCCO)cc1	inactive		
NC(=S)N/C(=N/c1ccccc1)c1ccccc1	inactive		
Br.CCOC(=O)C/N=c1\nc(-c2ccc(OC)cc2)n(-c2ccccc2)s1	> 60%	0.5	Papp at 4 h [3]: 4 ×10⁻⁶ cm/s
c1ccc(-n2s/c(=N/Cc3cccnc3)nc2-c2cccc3ccccc23)cc1 [listing 2 of 3 here]	> 60%		
CCCCCc1n/c(=N\Cc2cccnc2)sn1-c1ccccc1	> 60%	0.8	
Br.c1ccc(-c2n/c(=N\Cc3cccnc3)sn2-c2ccccc2)cc1	> 60%	1.3	Papp at 4 h [3]: 10.7 ×10⁻⁶ cm/s; Activity (Cortical neurone): Active; inhibition [4]: Active; Activity (NSC): Active; Activity (Microglia): Active; inhibition [5]: Active; Activity (Astrocyte): Active
c1ccc(-n2s/c(=N/Cc3cccnc3)nc2-c2cccc3ccccc23)cc1 [listing 3 of 3 here]		2.1	
CCCCC/N=c1\nc(-c2ccc(OC)cc2)n(-c2ccccc2)s1.Cl		1.1	Papp at 4 h [3]: 8.5 ×10⁻⁶ cm/s
CCOC(=O)CNC(=S)N/C(=N/c1ccccc1)c1ccccc1	inactive		
CCOC(=O)C/N=c1\nc(-c2ccccc2)n(-c2ccccc2)s1 [listing 2 of 2 here]	> 60%		Activity (Cortical neurone): Active; Activity (NSC): Active; Activity (Microglia): Active; Activity (Astrocyte): Active
c1ccc(-c2n/c(=N\Cc3cccnc3)sn2-c2cccc3ccccc23)cc1	> 60%	2	
FC(F)(F)c1ccc(/C(=N\c2ccccc2)NC(=S)NCc2cccnc2)cc1	inactive		
CN1C(C(=O)Nc2ccccn2)=C(O)c2ccccc2S1(=O)=O [PIROXICAM]			Papp at 4 h [3]: 1.7 ×10⁻⁶ cm/s
CCOC(=O)CNC(=S)N/C(=N/c1ccccc1)c1ccc(OC)cc1	inactive		
CCCCC/N=c1\nc(-c2ccc(OC)cc2)n(-c2ccccc2)s1 [listing 2 of 2 here]	> 60%		
COc1ccc(/N=C(/NC(=S)NCCO)c2ccccc2)cc1	inactive		
Br.N=c1nc(-c2ccccc2)n(-c2ccccc2)s1	> 60%	0.6	Papp at 4 h [3]: 9.1 ×10⁻⁶ cm/s

Source: ChEMBL document CHEMBL2021862, “5-imino-1,2,4-thiadiazoles: first small molecules as substrate competitive inhibitors of glycogen synthase kinase 3” (J Med Chem, 2012)
